Results of several laboratories.
Each line is one published result; the experiments were not run side by side.
Read-out: cell growth or viability

Structure (SMILES)	cell line	technique	time	CC50 [µM]
CC/C(=C(\c1ccccc1)c1ccc(OCCN(C)C)cc1)c1ccccc1	HEK293	resazurin	20 h	5.62
CC1c2cc(c(O)c(O)c2O)C(C)c2cc(c(O)c(O)c2O)C(C)c2cc(c(O)c(O)c2O)C(C)c2cc1c(O)c(O)c2O (centres unmarked)	HEK293	MTT	24 h	402
C=C(C)c1ccccc(=O)c1O	HepDES19	MTS	72 h	53.5
Cc1nc(C(CN)NC(=O)C(=O)Nc2ccc3c(c2)OCO3)sc1CO (centres unmarked)	MT2	MTS	96 h	≥ 650
O[C@@H](c1cc(C(F)(F)F)nc2c(C(F)(F)F)cccc12)[C@H]1CCCCN1	HEK293	MTT	24 h	8.84
CC(C)c1cccc(=O)c(O)c1	HepDES19	MTS	72 h	66.4
COC(=O)N[C@H](C(=O)N1CCC[C@H]1c1nc(-c2ccc(-c3ccc(-c4c[nH]c([C@@H]5CCCN5C(=O)[C@@H](NC(=O)OC)C(C)C)n4)cc3)cc2)c[nH]1)C(C)C	MT2		5 days	90
CCOc1ccc(-c2nc(CNCCc3ccc(F)cc3)cs2)cc1	HEK293	MTT	24 h	39
N#Cc1cc(Cl)cc(Oc2ccc(Cl)cc2OCCn2cc(Cl)c(=O)[nH]c2=O)c1	MT2			31
N=C(N)c1ccc(OCCCCCOc2ccc(C(=N)N)cc2)cc1	HEK293	MTT	24 h	82.9
O=c1cccccc1Sc1cccccc1=O	HepDES19	MTS	72 h	20.8
O=P(O)(O)c1cc2c(O)c(c1)Cc1cc(P(=O)(O)O)cc(c1O)Cc1cc(P(=O)(O)O)cc(c1O)Cc1cc(P(=O)(O)O)cc(c1O)Cc1cc(P(=O)(O)O)cc(c1O)Cc1cc(P(=O)(O)O)cc(c1O)Cc1cc(P(=O)(O)O)cc(c1O)Cc1cc(P(=O)(O)O)cc(c1O)C2	HEK293	ATP luminescence	24 h	747
CC[C@H](C)[C@H](NC(=O)OCC1c2ccccc2-c2ccccc21)C(=O)Sc1cccccc1=O	HepDES19	MTS	72 h	42.6
NCCN(C(=O)c1ccc(Cl)cc1Cl)c1ccc(OCc2ccc(Cl)cc2)cc1	HEK293	MTT	24 h	7.96
